Laboratory results published in ChEMBL document CHEMBL2429857, “Synthesis and pharmacological evaluation of pyrazolopyrimidopyrimidine derivatives: anti-inflammatory agents with gastroprotective effect in rats” (2013).

How the values were obtained:
Rattus norvegicus [1] = test: Antiinflammatory activity in Wistar rat assessed as inhibition of carrageenan-induced paw edema at 100 mg/kg, ip administered 30 mins prior to carrageenan challenge measured after 1 hr relative to vehicle-treated control; format: functional; conditions: route intraperitoneal
Outline: (§1)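 Adult male Wistar rats (150–170 g), fasted overnight with water, n = 6 per group. Vehicle (Tween 80/absolute ethanol/0.9 % saline 1:1:18; 2.5 ml/kg) or drug given i.p. 30 min before 0.05 ml of 1 % carrageenan into the left hind paw. Paw volume to the tibiotarsal joint measured by plethysmometer at 0, 1, 3, 5 h. Oedema = VT − V0; % inhibition against vehicle controls. Mean ± SEM, Student's t test.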

Rattus norvegicus [2] = test: Antiinflammatory activity in Wistar rat assessed as inhibition of carrageenan-induced paw edema at 50 mg/kg, ip administered 30 mins prior to carrageenan challenge measured after 1 hr relative to vehicle-treated control; format: functional; conditions: route intraperitoneal; outline: as §1
Rattus norvegicus [3] = test: Antiinflammatory activity in Wistar rat assessed as inhibition of carrageenan-induced paw edema at 100 mg/kg, ip administered 30 mins prior to carrageenan challenge measured after 5 hrs relative to vehicle-treated control; format: functional; conditions: route intraperitoneal; outline: as §1
Rattus norvegicus [4] = test: Gastroprotective activity in Wistar rat assessed as inhibition of HCl/ethanol-induced gastric ulcer at 50 mg/kg, ip administered 30 mins prior to HCl/ethanol challenge measured after 1 hr relative to vehicle-treated control; format: functional; conditions: Stomach, route intraperitoneal
Outline: (§2)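 Male Wistar rats (150–170 g), fasted 24 h, six per group. Vehicle (Tween 80/ethanol/saline 1/1/18) or treatment given i.p.; 30 min later, oral 150 mM HCl/EtOH (40:60, v/v), 1 ml/100 g. Killed 1 h afterwards. Stomachs opened along the greater curvature and stretched out. Summed lesion length (mm) taken as lesion index; % inhibition against vehicle controls. Mean ± SEM, Student's t test.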

Rattus norvegicus [5] = test: Antiinflammatory activity in Wistar rat assessed as inhibition of carrageenan-induced paw edema at 50 mg/kg, ip administered 30 mins prior to carrageenan challenge measured after 3 hrs relative to vehicle-treated control; format: functional; conditions: route intraperitoneal; outline: as §1
Rattus norvegicus [6] = test: Antiinflammatory activity in Wistar rat assessed as inhibition of carrageenan-induced paw edema at 100 mg/kg, ip administered 30 mins prior to carrageenan challenge measured after 3 hrs relative to vehicle-treated control; format: functional; conditions: route intraperitoneal; outline: as §1
Rattus norvegicus [7] = test: Antiinflammatory activity in Wistar rat assessed as inhibition of carrageenan-induced paw edema at 50 mg/kg, ip administered 30 mins prior to carrageenan challenge measured after 5 hrs relative to vehicle-treated control; format: functional; conditions: route intraperitoneal; outline: as §1
Rattus norvegicus [8] = test: Antiinflammatory activity in ip dosed Wistar rat assessed as inhibition of carrageenan-induced paw edema administered 30 mins prior to carrageenan challenge measured after 1 to 5 hrs relative to vehicle-treated control; format: functional, organism-based; outline: as §1
Rattus norvegicus [9] = test: Gastroprotective activity in Wistar rat assessed as inhibition of HCl/ethanol-induced gastric ulcer at 100 mg/kg, ip administered 30 mins prior to HCl/ethanol challenge measured after 1 hr relative to vehicle-treated control; format: functional; conditions: Stomach, route intraperitoneal; outline: as §2

Compound	inhibition in vivo at 100 mg/kg (Rattus norvegicus [1])	inhibition in vivo at 50 mg/kg (Rattus norvegicus [2])	inhibition in vivo at 100 mg/kg (Rattus norvegicus [3])	inhibition in vivo at 50 mg/kg (Rattus norvegicus [4])	inhibition in vivo at 50 mg/kg (Rattus norvegicus [5])	inhibition in vivo at 100 mg/kg (Rattus norvegicus [6])	inhibition in vivo at 50 mg/kg (Rattus norvegicus [7])	inhibition (Rattus norvegicus [8])	inhibition in vivo at 100 mg/kg (Rattus norvegicus [9])
Cc1nc2c3c(C)nn(-c4ccccc4)c3ncn2c(=N)c1C#N	92.2%	59.2%	62.8%	68.4%	59%	71.4%	58%	Dose-dependent effect	
Cc1nn(-c2ccccc2)c2ncn3c(=N)c(C#N)cnc3c12	80.4%	42.6%	58.1%	48.6%	40.6%	56.8%	39.8%	Dose-dependent effect	64.7%
CCOC(=O)c1c(C)nc2c3c(C)nn(-c4ccccc4)c3ncn2c1=N	94.2%	62.3%	68.8%	72.5%	60%	82.8%	59.4%	Dose-dependent effect	91.4%
CN/C(=N\CCSCc1nc[nH]c1C)NC#N [CIMETIDINE]									74%
CCOC(=O)c1c(CC)nc2c3c(C)nn(-c4ccccc4)c3ncn2c1=N	65.7%	32%	40.2%	40.2%	28.8%	42.9%	25.1%	Dose-dependent effect	52.2%
